# Reference: ChEMBL document CHEMBL5705886, “GSK1070916, a potent Aurora B/C kinase inhibitor with broad antitumor activity in tissue culture cells and human tumor xenograft models” (Mol Cancer Ther, 2009)
# Active and inactive are the calls of the source. No cut-off for these calls is given here.
# What was measured:
# CESS = test: Antiproliferative activity against human CESS cells assessed as inhibition of cell viability measured for 6 to 7 days by cell titer glo assay; assay type: functional, cell-based
# In short: (§1)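 Tumor lines plated in recommended growth media, overnight at 37°C, 5% CO2, then given serial dilutions; a T=0 plate read with CellTiter-Glo at dosing. After 6–7 d of exposure, viability read by CellTiter-Glo luminescence. No-cell wells subtracted, data expressed as % of DMSO control.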
# RPMI-6666 = test: Antiproliferative activity against human RPMI-6666 cells assessed as inhibition of cell viability measured for 6 to 7 days by cell titer glo assay; assay type: functional, cell-based
# In short: (§2)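 Cells seeded in recommended growth medium, held overnight at 37°C in 5% CO2, then exposed to serial dilutions of inhibitor for 6–7 d. A time-zero plate was read with CellTiter-Glo at dosing. Luminescent viability read at the end. No-cell wells subtracted as background, data expressed as percent of DMSO control.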
# [1] = Antiproliferative activity against human BC-2 cells assessed as inhibition of cell viability measured for 6 to 7 days by cell titer glo assay; assay type: functional, cell-based; in short: as §1
# HCT-116 = test: Antitumor activity in human HCT-116 cells xenografted in nude mouse assessed as reduction in tumor growth at 25 to 100 mg/kg, ip administered once daily for 5 consecutive days with 2 days off scheduled for 3 cycles measured upto 60 days; conditions: dose 25-100 mg/kg, time <= 60.0 day
# MC-CAR = test: Antiproliferative activity against human MC-CAR cells assessed as inhibition of cell viability measured for 6 to 7 days by cell titer glo assay; assay type: functional, cell-based
# In short: (§3)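 Cells seeded in recommended growth medium, incubated overnight at 37°C in 5% CO2, then exposed to serial dilutions of inhibitor for 6–7 d. A parallel plate was read with CellTiter-Glo at compound addition as a T=0 value. The luminescent viability readout had no-cell background subtracted and was expressed as % of DMSO control.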
# KG-1 = test: Antiproliferative activity against human KG-1 cells assessed as inhibition of cell viability measured for 6 to 7 days by cell titer glo assay; assay type: functional, cell-based; in short: as §3
# [2] = Toxicity in SCID nude mouse xenografted with human A549 cells assessed as drug tolerance at 25 to 100 mg/kg, ip administered once daily for 5 consecutive days with 2 days off scheduled for 3 cycles measured upto 60 days; assay type: organism-based; conditions: in vivo, 1440 h, dose 25-100 mg/kg, time 60 day
# SK-MEL-28 = test: Antiproliferative activity against human SK-MEL-28 cells assessed as inhibition of cell viability measured for 6 to 7 days by cell titer glo assay; assay type: functional, cell-based; in short: as §2
# [3] = Toxicity in SCID nude mouse xenografted with human SW620 cells assessed as drug tolerance at 25 to 100 mg/kg, ip administered once daily for 5 consecutive days with 2 days off scheduled for 3 cycles measured upto 60 days; assay type: organism-based, SW-620; conditions: in vivo, 1440 h, dose 25-100 mg/kg, time < 60 day
# KCL-22 = test: Antiproliferative activity against human KCL-22 cells assessed as inhibition of cell viability measured for 6 to 7 days by cell titer glo assay; assay type: functional, cell-based; in short: as §3
# HL-60 = test: Antitumor activity in human HL-60 cells xenografted in SCID mouse assessed as median survival time at 12.5 mg/kg, ip administered once daily for 5 consecutive days with 2 days off scheduled for 2 cycles measured upto 120 days; assay type: functional; conditions: time <= 120 day
# [4] = biological target: Aurora kinase B (Homo sapiens) (UniProt Q96GD4)
# Chain of Aurora kinase B (Homo sapiens) (Q96GD4 whole entry): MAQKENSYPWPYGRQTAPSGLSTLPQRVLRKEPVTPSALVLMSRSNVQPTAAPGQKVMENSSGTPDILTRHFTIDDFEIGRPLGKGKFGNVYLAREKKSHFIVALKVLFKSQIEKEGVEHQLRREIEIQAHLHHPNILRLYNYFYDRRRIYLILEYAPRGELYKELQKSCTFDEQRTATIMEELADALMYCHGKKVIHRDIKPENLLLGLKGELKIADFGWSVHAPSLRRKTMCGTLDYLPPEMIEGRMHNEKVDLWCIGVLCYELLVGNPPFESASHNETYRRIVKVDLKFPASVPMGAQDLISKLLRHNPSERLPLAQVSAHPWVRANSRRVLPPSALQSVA
# DOHH-2 = test: Antiproliferative activity against human DOHH-2 cells assessed as inhibition of cell viability measured for 6 to 7 days by cell titer glo assay; assay type: functional, cell-based; in short: as §1
# [5] = Antiproliferative activity against human CRO-AP5 cells assessed as inhibition of cell viability measured for 6 to 7 days by cell titer glo assay; assay type: functional, cell-based; in short: as §1
# MHH-PREB-1 = test: Antiproliferative activity against human MHH-PREB-1 cells assessed as inhibition of cell viability measured for 6 to 7 days by cell titer glo assay; assay type: functional, cell-based; in short: as §3
# PANC-1 = test: Antiproliferative activity against human PANC-1 cells assessed as inhibition of cell viability measured for 6 to 7 days by cell titer glo assay; assay type: functional, cell-based; in short: as §2
# BV-173 = test: Antiproliferative activity against human BV-173 cells assessed as inhibition of cell viability measured for 6 to 7 days by cell titer glo assay; assay type: functional, cell-based; in short: as §1
# NAMALVA = test: Antiproliferative activity against human NAMALWA cells assessed as inhibition of cell viability measured for 6 to 7 days by cell titer glo assay; assay type: functional, cell-based; in short: as §3
# HN5 = test: Antiproliferative activity against human HN5 cells assessed as inhibition of cell viability measured for 6 to 7 days by cell titer glo assay; assay type: functional, cell-based; in short: as §3
# [6] = Antiproliferative activity against human BC1 cell line assessed as inhibition of cell viability measured for 6 to 7 days by cell titer glo assay; assay type: functional, cell-based; in short: as §1
# [7] = Antiproliferative activity against human RCH-ACV cells assessed as inhibition of cell viability measured for 6 to 7 days by cell titer glo assay; assay type: functional, cell-based; in short: as §2
# [8] = Antiproliferative activity against human F-36P cells assessed as inhibition of cell viability measured for 6 to 7 days by cell titer glo assay; assay type: functional, cell-based; in short: as §1
# [9] = Antiproliferative activity against human SKW-3 cells assessed as inhibition of cell viability measured for 6 to 7 days by cell titer glo assay; assay type: functional, cell-based; conditions: SKW3; in short: as §2
# NOMO-1 = test: Antiproliferative activity against human NOMO-1 cells assessed as inhibition of cell viability measured for 6 to 7 days by cell titer glo assay; assay type: functional, cell-based; in short: as §2
# MDA-MB-231 = test: Antiproliferative activity against human MDA-MB-231 cells assessed as inhibition of cell viability measured for 6 to 7 days by cell titer glo assay; assay type: functional, cell-based; in short: as §3
# SK-BR-3 = test: Antiproliferative activity against human SK-BR-3 cells assessed as inhibition of cell viability measured for 6 to 7 days by cell titer glo assay; assay type: functional, cell-based; in short: as §2
# [10] = Antiproliferative activity against human CML-T1 cells assessed as inhibition of cell viability measured for 6 to 7 days by cell titer glo assay; assay type: functional, cell-based; in short: as §1
# SU-DHL-6 = test: Antiproliferative activity against human SU-DHL-6 cells assessed as inhibition of cell viability measured for 6 to 7 days by cell titer glo assay; assay type: functional, cell-based; in short: as §2
# SEM cells = test: Antiproliferative activity against human SEM cells assessed as inhibition of cell viability measured for 6 to 7 days by cell titer glo assay; assay type: functional, cell-based; in short: as §2
# OVCAR-3 = test: Antiproliferative activity against human OVCAR-3 cells assessed as inhibition of cell viability measured for 6 to 7 days by cell titer glo assay; assay type: functional, cell-based; in short: as §2
# [11] = Antiproliferative activity against HUVEC cells assessed as reduction in cell viability measured after 6 days by cell titer glo assay; assay type: toxicity, cell-based; conditions: human
# In short: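 HUVECs (primary) in EGM-2 with 2% FBS and supplements, assayed in cycling and nonproliferating states. Cycling: 500 cells/well seeded 1 d before dosing. Nonproliferating: 35,000 cells in half-area wells seeded 4 d ahead, fresh media next day and media changed 1 d before dosing. 2-fold dilutions 20000 to 0.15 nmol/L, 6 d at 37°C, 5% CO2. CellTiter-Glo 30 min, background-subtracted, % of DMSO control.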
# MCF7 = test: Antiproliferative activity against human MCF7 cells assessed as inhibition of cell viability measured for 6 to 7 days by cell titer glo assay; assay type: functional, cell-based; in short: as §3
# J-RT3-T3-5 = test: Antiproliferative activity against human J-RT3-T3-5 cells assessed as inhibition of cell viability measured for 6 to 7 days by cell titer glo assay; assay type: functional, cell-based; in short: as §3
structure (smiles),measurement,setting,value
CCn1cc(-c2ccnc3[nH]c(-c4cccc(CN(C)C)c4)cc23)c(-c2ccc(NC(=O)N(C)C)cc2)n1 [GSK-1070916],EC50,CESS,5 nM
same,EC50,RPMI-6666,10 nM
same,EC50,[1],75 nM
same,Activity,HCT-116,Active
same,EC50,MC-CAR,9 nM
same,EC50,KG-1,32 nM
same,Activity,[2],Non-Toxic
same,EC50,SK-MEL-28,7 nM
same,Activity,[3],Non-Toxic
same,EC50,KCL-22,5 nM
same,MST,HL-60,44 days
same,T1/2,[4],> 8 h
same,EC50,DOHH-2,14 nM
same,EC50,[5],3 nM
same,EC50,MHH-PREB-1,4 nM
same,EC50,PANC-1,13 nM
same,EC50,BV-173,5 nM
same,EC50,NAMALVA,6 nM
same,EC50,HN5,10 nM
same,EC50,[6],18 nM
same,EC50,[7],4 nM
same,EC50,[8],10 nM
same,EC50,[9],5 nM
same,EC50,NOMO-1,2 nM
same,EC50,MDA-MB-231,11 nM
same,EC50,SK-BR-3,4 nM
same,EC50,[10],3 nM
same,EC50,SU-DHL-6,6 nM
same,EC50,SEM cells,3 nM
same,EC50,OVCAR-3,3 nM
same,EC50 at 6 days,[11],3900 nM
same,EC50,MCF7,13 nM
same,EC50,J-RT3-T3-5,9 nM
